Results on 19 molecules are retold here after ChEMBL document CHEMBL1641481, “Synthesis and biological evaluation of novel dihydro-aryl/alkylsulfanyl-cyclohexylmethyl-oxopyrimidines (S-DACOs) as high active anti-HIV agents” (Bioorg Med Chem Lett, 2011).

In the first data set the test system is Human immunodeficiency virus 1. As to the kind of experiment: Antiviral activity against HIV1 3B infected in human A17 cells assessed as protection against virus-induced cytopathogenicity after 3 days. The data set is classed as functional, organism-based. To be noted: Human immunodeficiency virus 1, 3B, A17, 72 h. On the technique in general: Damage to the host cells serves as the signal in cytopathic effect assays.
The term EC50 denotes the concentration needed to bring the measured effect to its halfway point. With `CC(C)c1c(CC2CCCCC2)nc(SCC(=O)c2ccccc2)[nH]c1=O`, the EC50 came to 46 nM.

Another data set has as its system Human immunodeficiency virus 1. The experiment in a line: Antiviral activity against HIV1 3B infected in human PBMC assessed as protection against virus-induced cytopathogenicity after 3 days. The data set is classed as functional, organism-based. The settings on record: Human immunodeficiency virus 1, 3B, 72 h.
Regarding `CC(C)c1c(CC2CCCCC2)nc(SCC(=O)c2ccccc2)[nH]c1=O`, the EC50 worked out at 31 nM.

System in another data set: not listed separately
The experiment in a line: Selectivity index, ratio of CC50 for human […] cells to EC50 for HIV1 3B infected in human C8166 cells. To be noted: read-out: Ratio CC50/IC50. The format is toxicity, cell-based. In a few lines: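 SI was calculated as CC50/EC50. CC50 came from the 72 h MTT assay on uninfected C8166 cells. EC50 came from the 3-day syncytium-count assay in C8166 cells infected with HIV-1 IIIB at MOI 0.02. Both values are means of three experiments.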
`Cc1c(CC2CCCCC2)nc(SCC(C)C)[nH]c1=O`: the selectivity ratio was determined as 34. Same read-out and setting: to `CC(C)c1c(Cc2ccccc2)nc(SCC(=O)c2ccccc2)[nH]c1=O` belongs greater than 37700; to `Cc1c(CC2CCCCC2)nc(SCc2ccccc2)[nH]c1=O`, 48; to `CCc1c(CC2CCCCC2)nc(SCC(C)C)[nH]c1=O`, 691. As for `CCc1c(Cc2ccccc2)nc(SCC(=O)c2ccccc2)[nH]c1=O`, the selectivity ratio was greater than 6850. With `CC(C)c1c(CC2CCCCC2)nc(SCC(=O)c2ccccc2)[nH]c1=O`, the selectivity ratio was found to be 3.62e+06. Same read-out and setting: to `CC(C)c1c(CC2CCCCC2)nc(SCC(=O)c2ccccc2O)[nH]c1=O` belongs 117000. As to `CC(C)c1c(CC2CCCCC2)nc(SCc2ccccc2)[nH]c1=O`, the selectivity ratio was 2.54e+06. As to `CCc1c(CC2CCCCC2)nc(SCC(=O)c2ccc(OC)cc2)[nH]c1=O`, the selectivity ratio came to 516000. Regarding `CCc1c(CC2CCCCC2)nc(SCC(=O)c2ccccc2)[nH]c1=O`, the selectivity ratio is 6.32e+06. `Cc1ccnc2c1NC(=O)c1cccnc1N2C1CC1` [NEVIRAPINE]: the selectivity ratio is greater than 15200.

For the molecule `COc1ccc(C(=O)CSc2nc(Cc3ccccc3)c(C(C)C)c(=O)[nH]2)cc1`, the selectivity ratio was greater than 3390.

With `Cc1c(CC2CCCCC2)nc(SCC(=O)c2ccccc2)[nH]c1=O`, the selectivity ratio turned out to be 2150. On to `COc1ccc(C(=O)CSc2nc(CC3CCCCC3)c(C)c(=O)[nH]2)cc1`, for which the selectivity ratio amounted to 396. `COc1ccc(C(=O)CSc2nc(CC3CCCCC3)c(C(C)C)c(=O)[nH]2)cc1`: the selectivity ratio came to 1.39e+06. The same measure, in the same setting: to `CCc1c(CC2CCCCC2)nc(SCc2ccccc2)[nH]c1=O` belongs 776; to `CC(C)CSc1nc(CC2CCCCC2)c(C(C)C)c(=O)[nH]1`, 1710. Still for that read-out and setting: the value for `CCc1c(Cc2ccccc2)nc(SCC(=O)c2ccc(OC)cc2)[nH]c1=O` was greater than 10500.

Consider `Cc1cn([C@H]2C[C@H](N=[N+]=[N-])[C@@H](CO)O2)c(=O)[nH]c1=O` [ZIDOVUDINE], for which the selectivity ratio turned out to be 444000.
